The subject of data set [1] is Human immunodeficiency virus 1. Put plainly: Antiviral activity against HIV1 harboring A17 mutant infected in human TZM-bl cells. It counts as functional, organism-based. As to conditions: Human immunodeficiency virus 1, TZM-bl. In a few lines:
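TZM-bl cells (2x10⁵/mL) were infected with mutant virus in the presence of 15 µg/mL DEAE-dextran. A17 (IIIB variant) was grown in H9 cells; the other mutants were NL4-3-based plasmids transfected into 293T cells, then expanded in H9 cells. Compounds were tested at 0.05–500 nM (DMSO constant within an assay) for 48 hr at 37°C. Read-out was luciferase RLU from lysed cells, with at least 6 replicates over multiple days.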

Data set [2] in a line: Selectivity ratio of IC50 for antiviral activity against wild type HIV1 IIIB infected in human TZM-bl cells to IC50 for antiviral activity against HIV1 harboring Y181C mutant infected in human TZM-bl cells. As to conditions: human immunodeficiency virus 1. It counts as toxicity, cell-based. In a few lines: (§1)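 TZM-bl cells (2x10⁵/mL) with 15 µg/mL DEAE-dextran were infected with HIV-1 IIIB, A17 (K103N/Y181C) IIIB variant, or NL4-3-based NNRTI-resistant mutants. Compound was present at 0.05–500 nM (DMSO held constant, 0.005% or 0.05%) for 48 hr at 37°C, 5% CO₂.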

Data set [3] is described as follows: Selectivity ratio of IC50 for antiviral activity against wild type HIV1 IIIB infected in human TZM-bl cells to IC50 for antiviral activity against HIV1 harboring L100I/K103N double mutant infected in human TZM-bl cells. It counts as toxicity, cell-based. As to conditions: human immunodeficiency virus 1. In a few lines:
as §1

In another data set the test system is TZM. Kind of data set: Cytotoxicity against human TZM-bl cells assessed as reduction in cell viability by MTS assay. Format: functional. For orientation: Tetrazolium dyes change colour on reduction, which living cells bring about.
Data set [4] can be described thus: Selectivity index, ratio of CC50 for cytotoxicity against human TZM-bl cells assessed as reduction in cell viability by MTS assay to EC50 for antiviral activity against wild type HIV1 IIIB infected in human TZM-bl cells. It counts as toxicity, cell-based. The conditions noted are these: read-out: Ratio CC50/EC50.
A short description of data set [5]: Metabolic stability in mouse liver microsome measured up to 60 mins presence of NADPH. It counts as ADME. The conditions noted are these: microsomes, 1 h. Background: Liver microsomes are vesicles of endoplasmic reticulum, rich in cytochrome P450 enzymes.
Data set [6] in a line: Metabolic stability in human liver microsome measured up to 60 mins presence of NADPH. It counts as ADME. The conditions noted are these: microsomes, 1 h.
Data set [7] addresses Voltage-gated inwardly rectifying potassium channel KCNH2 (Homo sapiens, UniProt Q12809). Kind of data set: Inhibition of hERG by fluorescence polarization assay. It counts as toxicity. In general terms: Block of hERG is tested as a sign of cardiac risk.
A short description of data set [8]: Cmax in BALB/c mouse brain at 250 mg/kg, IG measured at 0.5 to 24 hrs by HPLC-MS analysis. As to conditions: po. More on the design: time 0.5-24 hrs, dose 250 mg/kg, route ig. Format: ADME, organism-based. Summed up: (§2)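 Mice averaging 20 g (24 animals) were fasted 1 h before and 1 h after dosing. They received 250 mg/kg as 0.5 ml suspension in 1% CMC, 0.05% Tween 80 by intragastric intubation. Blood and brain were taken after decapitation at 0.5, 1, 2, 3, 5, 8 and 24 h (3 per time point). Plasma was frozen at -20°C and brain at -120 °C. Quantification was by UPLC-HRMS (ESI+, EIC m/z 476.0691) against plasma-matrix standards. Parameters were derived by noncompartmental analysis; LLOQ 5 ng/ml, with values below it set to 2.5.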

Data set [9] can be described thus: Half life in BALB/c mouse plasma at 250 mg/kg, IG measured at 0.5 to 24 hrs by HPLC-MS analysis. It counts as ADME, organism-based. The conditions noted are these: in vivo, po, time 0.5-24 hrs. In a few lines: as §2
The nature of data set [10]: Half life in BALB/c mouse brain at 250 mg/kg, IG measured at 0.5 to 24 hrs by HPLC-MS analysis. It counts as ADME, organism-based. The conditions noted are these: in vivo, po, time 0.5-24 hrs. Summed up:
as §2

The nature of data set [11]: Subacute toxicity in BALB/c mouse assessed as pathological change in lungs at 25 to 250 mg/kg, IG measured daily for 30 days by H and E staining based histological analysis. The conditions noted are these: in vivo, po, 720 h, dose 25-250 mg/kg, time 30 day. Format: organism-based. In a few lines: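 Male Balb/C mice (17 per group) received 25 or 250 mg/kg intragastrically in 1% starch gel once daily for 30 days, against starch gel controls. Internal organs were examined macroscopically after the study. Sections were paraffin-embedded and stained with hematoxylin and eosin.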

Data set [12] in a line: Subacute toxicity in BALB/c mouse assessed as reduction in urea level at 25 to 250 mg/kg, IG measured daily for 30 days. Format: organism-based. The conditions noted are these: in vivo, po, 720 h, dose 25-250 mg/kg, time 30 day. Summed up: (§3)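 Dosing was daily intragastric 25 or 250 mg/kg in 1% starch gel (0.2 ml/20 g) for 30 days in male Balb/C mice, 17 per group, with starch gel controls. After the final dose, mice were fasted for 2 h with water available, then bled. Serum was clotted for 30 min at room temperature and centrifuged at 3500 rpm. Total protein, urea, creatinine, AST, ALT and alkaline phosphatase were assayed and compared by Mann-Whitney with Holm-Šídák, p < 0.05.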

A short description of data set [13]: Subacute toxicity in BALB/c mouse assessed as reduction in aminotransferases level at 25 to 250 mg/kg, IG measured daily for 30 days. Format: organism-based. The conditions noted are these: in vivo, po, 720 h, dose 25-250 mg/kg, time 30 day. Summed up: as §3
Data set [14] in a line: Subacute toxicity in BALB/c mouse assessed as reduction in RBC count at 25 to 250 mg/kg, IG measured daily for 30 days. Format: organism-based, Erythrocyte. As to conditions: in vivo, po, 720 h, dose 25-250 mg/kg, time 30 day.
A short description of data set [15]: Subacute toxicity in BALB/c mouse assessed as reduction in platelets count at 25 to 250 mg/kg, IG measured daily for 30 days. It counts as organism-based. The conditions noted are these: in vivo, po, 720 h, dose 25-250 mg/kg, time 30 day.
Data set [16] can be described thus: Subacute toxicity in BALB/c mouse assessed as effect on spleen weight at 25 to 250 mg/kg, IG measured daily for 30 days. Format: organism-based. As to conditions: in vivo, po, 720 h, dose 25-250 mg/kg, time 30 day.

These results are taken from ChEMBL document CHEMBL5338759, “N-Phenyl-1-(phenylsulfonyl)-1H-1,2,4-triazol-3-amine as a New Class of HIV-1 Non-nucleoside Reverse Transcriptase Inhibitor” (J Med Chem, 2023).

pEC50, pIC50: −log10 of the molar value.

By pEC50 is commonly meant the EC50 on a negative log10 scale, so that one unit is a factor of ten. Low readings indicate a large EC50, high ones a small EC50. By pIC50 is commonly meant −log10 of the IC50, conventionally taken in molar units. Low readings indicate a high IC50, high ones a low IC50. A word on the CC50: it is the concentration at which the toxic effect on the cells reaches its halfway point.

Voltage-gated inwardly rectifying potassium channel KCNH2, sequence (Q12809 whole entry): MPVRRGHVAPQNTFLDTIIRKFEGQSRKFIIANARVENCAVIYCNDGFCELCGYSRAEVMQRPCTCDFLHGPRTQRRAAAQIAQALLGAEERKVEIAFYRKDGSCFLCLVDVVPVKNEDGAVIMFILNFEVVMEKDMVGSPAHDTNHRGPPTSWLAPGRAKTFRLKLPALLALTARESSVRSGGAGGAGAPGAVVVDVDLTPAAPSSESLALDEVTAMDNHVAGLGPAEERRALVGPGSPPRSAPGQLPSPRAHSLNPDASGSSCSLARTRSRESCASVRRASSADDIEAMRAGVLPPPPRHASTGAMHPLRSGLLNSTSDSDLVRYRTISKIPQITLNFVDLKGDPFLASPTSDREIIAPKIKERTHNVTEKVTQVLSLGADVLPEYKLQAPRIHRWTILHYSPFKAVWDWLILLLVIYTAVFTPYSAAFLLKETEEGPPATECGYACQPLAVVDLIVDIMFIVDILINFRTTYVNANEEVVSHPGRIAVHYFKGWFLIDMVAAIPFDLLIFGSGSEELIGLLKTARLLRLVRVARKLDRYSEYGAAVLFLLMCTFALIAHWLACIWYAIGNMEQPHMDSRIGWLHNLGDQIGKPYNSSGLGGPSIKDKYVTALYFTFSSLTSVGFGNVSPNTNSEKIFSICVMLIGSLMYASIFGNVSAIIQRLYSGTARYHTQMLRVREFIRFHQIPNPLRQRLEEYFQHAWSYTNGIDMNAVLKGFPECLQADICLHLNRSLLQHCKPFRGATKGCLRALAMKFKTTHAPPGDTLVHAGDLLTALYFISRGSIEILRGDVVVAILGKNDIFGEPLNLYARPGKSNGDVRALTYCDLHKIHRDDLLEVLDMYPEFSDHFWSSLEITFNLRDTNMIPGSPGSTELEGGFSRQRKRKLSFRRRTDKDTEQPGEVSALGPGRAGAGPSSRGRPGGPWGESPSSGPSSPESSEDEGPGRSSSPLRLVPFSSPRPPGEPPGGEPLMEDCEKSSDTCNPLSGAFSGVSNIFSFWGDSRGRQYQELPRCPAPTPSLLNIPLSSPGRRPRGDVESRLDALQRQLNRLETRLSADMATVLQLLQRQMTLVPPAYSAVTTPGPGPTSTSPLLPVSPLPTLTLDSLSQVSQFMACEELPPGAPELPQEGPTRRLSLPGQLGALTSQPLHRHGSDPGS

As to `N#C/C=C/c1ccc2c(S(=O)(=O)n3nc(Nc4ccc(C#N)c(Cl)c4)nc3N)cccc2c1`, the pEC50 in data set [1] was 9.16. Moreover, the negative logarithm of the IC50 (pIC50) in [1] is 8.89; in [7], 4.94. The “Ratio IC50” value was determined as 16 in data set [2] and 75 in data set [3]. Further, the cytotoxic concentration (CC50) in the data set with TZM was 4800 nM. The selectivity ratio in data set [4] worked out at 10000. Further, the Stability entry in [5] and in data set [6] was “Stable” throughout. In data set [8], this molecule had a Cmax of 40.3 ng/100 mg. The t1/2 in [9] came to 7.7 h; in [10], 11.5 h. In addition, the Activity result in data set [11] is listed as “Non-Toxic”; in data set [12], “Non-Toxic”; in data set [13] it was “Toxic”; in data set [14] it was “Non-Toxic”; in data set [15], “Non-Toxic”; in data set [16], “Non-Toxic”.
